Values after ≈ are worked out from the molar mass of the structure shown.
Legend:
[1] = tested on: Mycobacterium tuberculosis; experiment: Antimycobacterial activity against drug-sensitive Mycobacterium tuberculosis H37Rv ATCC 27294 after 7 days by microplate alamar blue assay; format: functional; conditions: H37Rv ATCC 27294, 168 h
Summary of the method: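 Microplate Alamar Blue Assay against M. tuberculosis H37Rv ATCC 27294, read by fluorescence. MIC was the lowest concentration that reduced fluorescence by >90% relative to the mean of replicate bacterium-only controls.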

Streptococcus pneumoniae = experiment: Antibacterial activity against Streptococcus pneumoniae ATCC 49619 after 18 to 24 hrs by NCCLS M100-S11 based assay; format: functional
Staphylococcus aureus [2] = experiment: Antibacterial activity against methicillin-sensitive Staphylococcus aureus 12-1 after 18 to 24 hrs by NCCLS M100-S11 based assay; format: functional
[3] = tested on: Staphylococcus epidermidis; experiment: Antibacterial activity against methicillin-sensitive Staphylococcus epidermidis 12-1 after 18 to 24 hrs by NCCLS M100-S11 based assay; format: functional
Staphylococcus aureus [4] = experiment: Antibacterial activity against Staphylococcus aureus ATCC 25923 after 18 to 24 hrs by NCCLS M100-S11 based assay; format: functional
Pseudomonas aeruginosa = experiment: Antibacterial activity against Pseudomonas aeruginosa 12-12 after 18 to 24 hrs by NCCLS M100-S11 based assay; format: functional
[5] = tested on: Staphylococcus epidermidis; experiment: Antibacterial activity against methicillin-resistant Staphylococcus epidermidis 12-6 after 18 to 24 hrs by NCCLS M100-S11 based assay; format: functional
Summary of the method: (§1)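 Broth MIC set up per NCCLS M100-S11. Plates were incubated at 35 °C for 18–24 h. MIC was the lowest concentration that inhibited visible bacterial growth, i.e. complete growth inhibition.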

Staphylococcus aureus [6] = experiment: Antibacterial activity against methicillin-resistant Staphylococcus aureus 12-2 after 18 to 24 hrs by NCCLS M100-S11 based assay; format: functional; summary of the method: as §1
Klebsiella pneumoniae = experiment: Antibacterial activity against Klebsiella pneumoniae 12-1 after 18 to 24 hrs by NCCLS M100-S11 based assay; format: functional
Escherichia coli = experiment: Antibacterial activity against Escherichia coli ATCC 25922 after 18 to 24 hrs by NCCLS M100-S11 based assay; format: functional
Rattus norvegicus [7] = experiment: Acute toxicity in rat assessed as mortality at 1000 mg/kg, po administered as single dose measured up to 7 days post dose; format: organism-based; conditions: in vivo, 168 h
Summary of the method: (§2)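 Single dose given intravenously to mice (50 and 100 mg/kg) or orally to rats (500 and 1000 mg/kg).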

Mus musculus = experiment: Acute toxicity in mouse assessed as mortality at 50 to 100 mg/kg, iv administered as single dose measured up to 7 days post dose; format: organism-based; conditions: in vivo, 168 h; summary of the method: as §2
[8] = Mean residence time in rat at 25 mg/kg, po administered as single dose; format: ADME, organism-based; conditions: in vivo
Summary of the method: (§3)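 Rats given one oral dose of 25 mg/kg; n = 6 animals, values as mean ± SD. Plasma profile gave Cmax, Tmax, AUC from zero to infinity, elimination half-life, mean residence time, apparent clearance (CL/F) and apparent volume of distribution (Vd/F).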

[9] = Tmax in rat at 25 mg/kg, po administered as single dose; format: ADME, organism-based; conditions: in vivo; summary of the method: as §3
Rattus norvegicus [10] = experiment: Acute toxicity in rat assessed as mortality at 500 mg/kg, po administered as single dose measured up to 7 days post dose; format: organism-based; conditions: in vivo, 168 h; summary of the method: as §2
[11] = Apparent clearance in rat at 25 mg/kg, po administered as single dose; format: ADME, organism-based; conditions: in vivo; summary of the method: as §3
[12] = Half life in rat at 25 mg/kg, po administered as single dose; format: ADME, organism-based; conditions: in vivo; summary of the method: as §3
[13] = Apparent volume of distribution in rat at 25 mg/kg, po administered as single dose; format: ADME, organism-based; conditions: in vivo; summary of the method: as §3
[14] = Cmax in rat at 25 mg/kg, po administered as single dose; format: ADME, organism-based; set-up: dose 25 mg/kg, route oral; conditions: in vivo; summary of the method: as §3
[15] = AUC (0 to infinity) in rat at 25 mg/kg, po administered as single dose; format: ADME, organism-based; set-up: dose 25 mg/kg, route oral, time infinity; conditions: in vivo; summary of the method: as §3

Cc1ccn2c(C(=O)NCCOc3ccccc3[N+](=O)[O-])c(C)nc2c1
MIC90 [1]: 0.5 µg/mL (≈ 1.41 µM)

Cc1ccc2nc(C)c(C(=O)NCCOc3ccc(Cl)cc3)n2c1
MIC (Streptococcus pneumoniae): > 32 µg/mL | MIC (Staphylococcus aureus [2]): > 32 µg/mL | MIC [3]: > 32 µg/mL | MIC (Staphylococcus aureus [4]): > 32 µg/mL | MIC (Pseudomonas aeruginosa): > 32 µg/mL | MIC [5]: > 32 µg/mL | MIC (Staphylococcus aureus [6]): > 32 µg/mL | MIC (Klebsiella pneumoniae): > 32 µg/mL | MIC (Escherichia coli): > 32 µg/mL | MIC90 [1]: 0.03 µg/mL (≈ 0.0873 µM)

Cc1ccc(OCCNC(=O)c2c(C)nc3cc(C)ccn23)cc1
MIC90 [1]: 0.673 µg/mL (≈ 2.08 µM)

Cc1ccn2c(C(=O)NCCOc3ccc(Br)cc3)c(C)nc2c1
MIC90 [1]: 0.463 µg/mL (≈ 1.19 µM)

Cc1ccc(OCCNC(=O)c2c(C)nc3ccc(C)cn23)cc1
MIC90 [1]: 0.204 µg/mL (≈ 0.631 µM)

COc1ccccc1OCCNC(=O)c1c(C)nc2cc(C)ccn12
MIC90 [1]: 2 µg/mL (≈ 5.89 µM)

Cc1ccc2nc(C)c(C(=O)NCCNc3ccc(Br)cc3)n2c1
MIC90 [1]: 0.25 µg/mL (≈ 0.646 µM)

Cc1ccn2c(C(=O)NCCOc3ccccc3)c(C)nc2c1
MIC90 [1]: 0.935 µg/mL (≈ 3.02 µM)

Cc1cccc(OCCNC(=O)c2c(C)nc3cc(C)ccn23)c1
MIC90 [1]: 0.329 µg/mL (≈ 1.02 µM)

Cc1ccn2c(C(=O)NCCOc3ccc(-c4ccccc4)cc3)c(C)nc2c1
MIC90 [1]: 0.518 µg/mL (≈ 1.34 µM)

Cc1ccn2c(C(=O)NCCOc3ccc(Cl)cc3)c(C)nc2c1
MIC90 [1]: 2 µg/mL (≈ 5.82 µM)

Cc1cccc(OCCNC(=O)c2c(C)nc3ccc(C)cn23)c1
MIC (Streptococcus pneumoniae): > 32 µg/mL | MIC (Staphylococcus aureus [2]): > 32 µg/mL | MIC [3]: > 32 µg/mL | MIC (Staphylococcus aureus [4]): > 32 µg/mL | MIC (Pseudomonas aeruginosa): > 32 µg/mL | MIC [5]: > 32 µg/mL | MIC (Staphylococcus aureus [6]): > 32 µg/mL | MIC (Klebsiella pneumoniae): > 32 µg/mL | MIC (Escherichia coli): > 32 µg/mL | MIC90 [1]: 0.029 µg/mL (≈ 0.0897 µM)

Cc1ccc2nc(C)c(C(=O)NCCOc3ccc(Br)cc3)n2c1
Activity (Rattus norvegicus [7]): Non-Toxic | MIC (Streptococcus pneumoniae): > 32 µg/mL | Activity (Mus musculus): Non-Toxic | MIC (Staphylococcus aureus [2]): > 32 µg/mL | MIC [3]: > 32 µg/mL | MIC (Staphylococcus aureus [4]): > 32 µg/mL | MRT [8]: 96 min | Tmax [9]: 30 min | MIC (Pseudomonas aeruginosa): > 32 µg/mL | Activity (Rattus norvegicus [10]): Non-Toxic | MIC [5]: > 32 µg/mL | MIC (Staphylococcus aureus [6]): > 32 µg/mL | MIC (Klebsiella pneumoniae): > 32 µg/mL | CL/F [11]: 1440 mL/min/kg | half-life [12]: 90 min | Vd/F [13]: 186 L/kg | MIC (Escherichia coli): > 32 µg/mL | MIC90 [1]: 0.027 µg/mL (≈ 0.0695 µM) | Cmax [14]: 225 ng/mL | AUC(0-inf) [15]: 288 ng·h/mL

COc1ccccc1OCCNC(=O)c1c(C)nc2ccc(C)cn12
MIC90 [1]: 0.401 µg/mL (≈ 1.18 µM)

COc1ccc(OCCNC(=O)c2c(C)nc3cc(C)ccn23)cc1
MIC90 [1]: 2 µg/mL (≈ 5.89 µM)

Cc1ccc2nc(C)c(C(=O)NCCOc3ccc([N+](=O)[O-])cc3)n2c1
MIC90 [1]: 0.245 µg/mL (≈ 0.691 µM)

Cc1ccn2c(C(=O)NCCOc3ccccc3C)c(C)nc2c1
MIC90 [1]: 0.231 µg/mL (≈ 0.714 µM)

Cc1ccn2c(C(=O)NCCOc3ccc(F)cc3)c(C)nc2c1
MIC90 [1]: 2 µg/mL (≈ 6.11 µM)

Cc1ccc2nc(C)c(C(=O)NCCOc3ccc(F)cc3)n2c1
MIC90 [1]: 0.146 µg/mL (≈ 0.446 µM)

Cc1ccn2c(C(=O)NCCOc3cccc([N+](=O)[O-])c3)c(C)nc2c1
MIC90 [1]: 0.5 µg/mL (≈ 1.41 µM)

Cc1ccn2c(C(=O)NCCOc3ccc([N+](=O)[O-])cc3)c(C)nc2c1
MIC90 [1]: 4 µg/mL (≈ 11.3 µM)

COc1cccc(OCCNC(=O)c2c(C)nc3ccc(C)cn23)c1
MIC (Streptococcus pneumoniae): > 32 µg/mL | Activity (Mus musculus): Non-Toxic | MIC (Staphylococcus aureus [2]): > 32 µg/mL | MIC [3]: > 32 µg/mL | MIC (Staphylococcus aureus [4]): > 32 µg/mL | MRT [8]: 42.6 min | Tmax [9]: 10.2 min | MIC (Pseudomonas aeruginosa): > 32 µg/mL | Activity (Rattus norvegicus [10]): Non-Toxic | MIC [5]: > 32 µg/mL | MIC (Staphylococcus aureus [6]): > 32 µg/mL | MIC (Klebsiella pneumoniae): > 32 µg/mL | CL/F [11]: 1940 mL/min/kg | half-life [12]: 67.2 min | Vd/F [13]: 188 L/kg | MIC (Escherichia coli): > 32 µg/mL | MIC90 [1]: 0.03 µg/mL (≈ 0.0884 µM) | Cmax [14]: 351 ng/mL | AUC(0-inf) [15]: 214 ng·h/mL

Cc1ccc2nc(C)c(C(=O)NCCOc3ccccc3[N+](=O)[O-])n2c1
MIC90 [1]: 0.303 µg/mL (≈ 0.855 µM)

Cc1ccc2nc(C)c(C(=O)NCCOc3ccccc3C)n2c1
MIC (Streptococcus pneumoniae): > 32 µg/mL | MIC (Staphylococcus aureus [2]): > 32 µg/mL | MIC [3]: > 32 µg/mL | MIC (Staphylococcus aureus [4]): > 32 µg/mL | MIC (Pseudomonas aeruginosa): > 32 µg/mL | MIC [5]: > 32 µg/mL | MIC (Staphylococcus aureus [6]): > 32 µg/mL | MIC (Klebsiella pneumoniae): > 32 µg/mL | MIC (Escherichia coli): > 32 µg/mL | MIC90 [1]: 0.038 µg/mL (≈ 0.118 µM)

COc1ccc(OCCNC(=O)c2c(C)nc3ccc(C)cn23)cc1
MIC (Streptococcus pneumoniae): > 32 µg/mL | MIC (Staphylococcus aureus [2]): > 32 µg/mL | MIC [3]: > 32 µg/mL | MIC (Staphylococcus aureus [4]): > 32 µg/mL | MIC (Pseudomonas aeruginosa): > 32 µg/mL | MIC [5]: > 32 µg/mL | MIC (Staphylococcus aureus [6]): > 32 µg/mL | MIC (Klebsiella pneumoniae): > 32 µg/mL | MIC (Escherichia coli): > 32 µg/mL | MIC90 [1]: 0.031 µg/mL (≈ 0.0913 µM)

Cc1ccc2nc(C)c(C(=O)NCCOc3ccc(-c4ccccc4)cc3)n2c1
MIC90 [1]: 0.39 µg/mL (≈ 1.01 µM)

Cc1ccc2nc(C)c(C(=O)NCCOc3ccccc3)n2c1
MIC (Streptococcus pneumoniae): > 32 µg/mL | Activity (Mus musculus): Non-Toxic | MIC (Staphylococcus aureus [2]): > 32 µg/mL | MIC [3]: > 32 µg/mL | MIC (Staphylococcus aureus [4]): > 32 µg/mL | MRT [8]: 36.6 min | Tmax [9]: 19.8 min | MIC (Pseudomonas aeruginosa): > 32 µg/mL | Activity (Rattus norvegicus [10]): Non-Toxic | MIC [5]: > 32 µg/mL | MIC (Staphylococcus aureus [6]): > 32 µg/mL | MIC (Klebsiella pneumoniae): > 32 µg/mL | CL/F [11]: 919 mL/min/kg | half-life [12]: 25.8 min | Vd/F [13]: 33.8 L/kg | MIC (Escherichia coli): > 32 µg/mL | MIC90 [1]: 0.054 µg/mL (≈ 0.175 µM) | Cmax [14]: 655 ng/mL | AUC(0-inf) [15]: 453 ng·h/mL

COc1cccc(OCCNC(=O)c2c(C)nc3cc(C)ccn23)c1
MIC90 [1]: 0.254 µg/mL (≈ 0.748 µM)

NNC(=O)c1ccncc1 [ISONIAZID]
MIC90 [1]: 0.049 µg/mL (≈ 0.357 µM)

CO[C@H]1/C=C/O[C@@]2(C)Oc3c(C)c(O)c4c(O)c(c(/C=N/N5CCN(C)CC5)c(O)c4c3C2=O)NC(=O)/C(C)=C\C=C\[C@H](C)[C@H](O)[C@@H](C)[C@@H](O)[C@@H](C)[C@H](OC(C)=O)[C@@H]1C [RIFAMPIN]
MIC90 [1]: 0.05 µg/mL (≈ 0.0608 µM)
